hiPSC survival: hiPSC single-cell survival enhancement. ATPlite luminescence; 100% = ROCK inhibitor wells, 0% = DMSO. survival enhancement, % at 20 µM. 360,000 tested, 0.044% active. AID 602274; in the data active = survival enhancement above about 18%;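 note: cells exposed to compounds for 16 hours before the ATP read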
MPTP block: blocks calcium-induced mitochondrial swelling; isolated mouse mitochondria, Ca2+ swelling absorbance, 30 min; inhibition, % at 10 µM; 360,000 tested, 1.4% active;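 active = inhibition of 50% or more, scaled per plate between neutral and stimulator controls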
beta cell repl: MIN6 beta-cell proliferation induction. MIN6 cells proliferation, ATPlite luminescence, 48 h; cells starved in 0.2% serum; 100% = growth in 10% serum. proliferation, % at 10 µM. 330,000 tested, 0.29% active;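 active = compounds whose signal lies at least 3.5 SD above the mean of all wells on their plate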
UBC13 inh: human UBC13 polyubiquitination inhibition; P61088; UBC13 polyubiquitin chain formation, TR-FRET; inhibition, % at 20 µM; 330,000 tested, 0.47% active; in the data active = inhibition above about 45%, passing the limit was not always enough
Target sequence (P61088 whole entry, looked up): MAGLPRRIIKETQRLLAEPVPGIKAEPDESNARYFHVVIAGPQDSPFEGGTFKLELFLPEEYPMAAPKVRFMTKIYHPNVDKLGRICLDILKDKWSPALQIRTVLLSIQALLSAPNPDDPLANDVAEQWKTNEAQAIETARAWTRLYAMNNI
Apaf-1 inh: human Apaf-1 inhibition; O14727; reconstituted apoptosome caspase-3 activity, DEVD-Rh110 fluorescence; 330,000 tested, 0.71% active; inhibition, % at 20 µM; active = inhibition of at least 40% at 20 µM
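Assay system – apoptosome proteins · Medium – Hepes buffer, pH 7.5 · Also added – cytochrome c with DEVD-Rh110 · Timing – 30 min compound preincubation, 50 min activation, room temperature · Detection – Rh110 fluorescence, excitation 480 nm, emission 540 nm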
Granule exo inh: blocks lytic granule exocytosis; TALL-104 LAMP-1 surface exposure, flow cytometry; cells stimulated with thapsigargin and PMA; inhibition, % at 10 µM; 360,000 tested, 0.66% active;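 active = inhibition above about 55%, limit read from the data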
Rh123 counter: Rhodamine 123 counter-screen of mitochondrial pore hits; shares compounds with MPTP block; isolated mitochondria, membrane potential, Rhodamine 123 fluorescence; inhibition, % at 10 µM; 5,000 tested, 78% active; AID 624504; in the data active = inhibition above about 22%
MPTP swell DR: dose response confirmation of mitochondrial permeability transition pore inhibitors. IC50, µM. isolated mitochondria swelling, absorbance. 780 tested, 58% active. shares compounds with MPTP block. AID 651561; in the data active = IC50 below about 20 µM
MPTP counter DR: counter-screen for mitochondrial permeability transition pore inhibitors, dose response | 780 tested, 49% active | shares compounds with MPTP block | isolated mitochondria counterscreen, fluorescence read-out | IC50, µM; in the data active = IC50 below about 80 µM
Each line names hits and unclear results; the compound was inactive in the other large screens (follow-up assays come after a bar, where shown). Only some compounds are listed: those with a hit (about 3% of all), similar ones and a draw of the others.

COc1ccccc1NS(=O)(=O)c1cccc(NC(=O)Nc2ccccc2)c1	MPTP block 82.0 | Rh123 counter 86.2
O=C(Nc1cccc(Cl)c1)c1nc[nH]c1C(=O)N1CCN(c2ccccc2)CC1	none
Cc1ccc(CSc2nccc(-c3c(C)nc4ccccn34)n2)cc1	MPTP block 60.8 | Rh123 counter inactive | MPTP swell DR inactive | MPTP counter DR inactive
COc1ccc(OCCSCc2nnc(NC(=O)Nc3ccc(Cl)cc3)s2)cc1	MPTP block 94.4 | Rh123 counter 71.4
O=C(COC(=O)c1cc(S(=O)(=O)Nc2ccccc2Cl)ccc1O)Nc1nc2ccccc2s1	MPTP block 90 (no result: beta cell repl, UBC13 inh, Apaf-1 inh) | Rh123 counter 78
CCCCNC(=O)[C@]1(C)CCC[C@@]2(C)C3CC[C@@]4(C)C[C@]3(CCC21)CC4=O (stereo partly drawn)	none
COc1ccccc1Oc1ccc(S(=O)(=O)NCc2ccccn2)cc1	MPTP block 70.1 | Rh123 counter 37.8
Cc1ccc(/C=C2/SC(=S)N(CCCC(=O)Nc3cc([N+](=O)[O-])ccc3O)C2=O)cc1	MPTP block 63.8 | Rh123 counter inactive | MPTP swell DR 4.58 | MPTP counter DR <2.5
CCN(C(=O)c1ccc(C(C)(C)C)cc1)c1nnc(Cn2nnc3ccccc32)s1	MPTP block 105.3 | Rh123 counter 92.1
O=S(=O)(Nc1ccc(N=Nc2ccc(O)c3ccccc23)cc1)c1ccccc1	none
CCCCOc1ccc(S(=O)(=O)NC(=O)C2(C)CCN2C(=O)c2cccc(F)c2)cc1 (stereo not drawn)	none (no result: beta cell repl, UBC13 inh, Apaf-1 inh)
COc1cccc(/C=C/C(=O)NNC(=O)c2ccco2)c1OC	none
CCN1C(=O)[C@H]2[C@@H](c3ccc(C)cc3)N3C(=O)N(c4ccc(C(F)(F)F)cc4)C(=O)[C@@]3(CC(C)C)[C@H]2C1=O	MPTP block 93.6 | Rh123 counter 97.8
COc1cccc(C(=O)Nc2nnc(S(=O)(=O)N(C)Cc3ccc(F)cc3)s2)c1	MPTP block 56.4 | Rh123 counter 80.0
CN(C)CCCN1c2ccccc2CCc2ccc(Cl)cc21	MPTP block 80 | Rh123 counter inactive
CCN(CC)c1ccc(/C=C(/C#N)c2nc3ccc(C)cc3[nH]2)c(OC(C)C)c1	MPTP block 83 | Rh123 counter 52
O=[N+]([O-])c1cc(Br)cc(C=Nc2ccc3c(c2)OCO3)c1O	MPTP block 74.6 | Rh123 counter 52.1
O=C(NNC(=S)Nc1ccc(Cl)cc1Cl)c1cccnc1	none
Cn1c(=O)c2c(ncn2CC(=O)Nc2cccc(S(=O)(=O)Nc3ccccc3F)c2)n(C)c1=O	none
Cc1ccc(NC(=O)c2cc(S(=O)(=O)NCCc3ccccc3)ccc2F)cc1Cl	MPTP block 56 | Rh123 counter 71
COc1ccc2nc(N3CCCCC3)c(/C=C3\SC(=S)NC3=O)cc2c1	MPTP block 76.1 | Rh123 counter 43.6
COCCN=C1N[C@@H](c2ccccc2)C(C(=O)OC)=C(C)N1Cc1ccccc1	none
O=C(NC(NC(=S)Nc1ccccc1Cl)C(Cl)(Cl)Cl)c1cccc(Cl)c1 (stereo not drawn)	MPTP block 76.7 | Rh123 counter 61.6
O=C(C[C@H]1C[C@H](C(=O)N2CCOCC2)[C@@]2(CCC3CCCC3)c3[nH]c4cc(-c5ccco5)ccc4c3CCN2C1=O)NCCN1CCOCC1	none (no result: beta cell repl, UBC13 inh)
Nc1ccc(-c2cnc(N)c(C(=O)c3cccnc3)n2)cn1	none (no result: beta cell repl, UBC13 inh, Apaf-1 inh)
CCc1nc2ccc(C(=O)NCCc3ccccn3)cn2c1N(CC)CCOC	none (no result: beta cell repl, UBC13 inh, Apaf-1 inh)
CCCNC(=S)Nc1cccc(C(F)(F)F)c1	none
CCOC(=O)C1CCN(c2ncnc3c2[nH]c2cccc(OC)c23)CC1	none
CNc1cc(C)c(C#N)c2nc3ccccc3n12	none
COc1ccc(-c2cc(C(F)(F)F)nc(S(C)(=O)=O)n2)cc1	none
Cc1ccc(N(CC(=O)Nc2ccc(F)c(Cl)c2)S(=O)(=O)c2c(C)noc2C)cc1	MPTP block 58 | Rh123 counter 101
Cc1ccc(S(=O)(=O)c2c(N)n(CCC(C)C)c3nc4ccccc4nc23)cc1	none

Source: PubChem BioAssay
